Activity and MIC data for six compounds are collected here from ChEMBL document CHEMBL1649322, “Oral treatment options for ambulatory patients with urinary tract infections caused by extended-spectrum-beta-lactamase-producing Escherichia coli” (2010).

Converted amounts (≈) assume the structure as drawn.

The test system of assay [1] is Escherichia coli. The assay can be described thus: Antimicrobial activity against xtended-spectrum-beta-lactamase-producing Escherichia coli obtained from urinary tract infection patient assessed as percent susceptible isolates by Etest. It is filed as functional, Urine. In short, it runs like this: (§1)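 ESBL-producing E. coli isolates from urinary tract infections; ESBL expression confirmed by double-disk synergy test per 2007 CLSI guidelines. Verified isolates (n = 100) tested by Etest, alongside agar diffusion, for pivmecillinam, fosfomycin and ertapenem. Read-outs were MIC and susceptibility category (susceptible, reduced/intermediate, resistant), given as percent of isolates; mean MIC calculated for susceptible isolates.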

For assay [2], the system named is Escherichia coli. Put plainly: Antimicrobial activity against xtended-spectrum-beta-lactamase-producing Escherichia coli obtained from urinary tract infection patient by Etest. It is filed as functional. As to conditions: Urine. A digest of the protocol:
as §1

In the case of `C[C@@H](O)[C@H]1C(=O)N2C(C(=O)O)=C(S[C@@H]3CN[C@H](C(=O)Nc4cccc(C(=O)O)c4)C3)[C@H](C)[C@H]12` [ERTAPENEM], the Activity with Escherichia coli [1] was determined as 100%. In the assay on Escherichia coli [2], this compound gave an MIC of 0.07 µg/mL (≈ 0.147 µM).

Regarding `O=C1CN(/N=C/c2ccc([N+](=O)[O-])o2)C(=O)N1` [NITROFURANTOIN], the Activity in the assay on Escherichia coli [1] is recorded as 94%. Besides, in the assay on Escherichia coli [2], inhibition of growth (MIC) required 17 µg/mL (≈ 71.5 µM).

In the case of `C[C@@H]1O[C@@H]1P(=O)(O)O` [FOSFOMYCIN], the Activity with Escherichia coli [1] was determined as 97%. Further, the MIC against Escherichia coli [2] came out at 1.38 µg/mL (≈ 10 µM).

In the case of `CC(C)(C)C(=O)OCOC(=O)[C@@H]1N2C(=O)[C@@H](/N=C/N3CCCCCC3)[C@H]2SC1(C)C` [AMDINOCILLIN PIVOXIL], the Activity in the assay with Escherichia coli [1] came out at 85%. In the assay on Escherichia coli [2], this compound gave an MIC of 1.17 µg/mL (≈ 2.66 µM).

Turning to `O=C(O)c1cn(C2CC2)c2cc(N3CCNCC3)c(F)cc2c1=O` [CIPROFLOXACIN], the Activity in the assay on Escherichia coli [1] was 22%.

Regarding GENTAMICIN, the Activity with Escherichia coli [1] (Urine) was determined as 78%.

A word on the MIC: it is the lowest concentration that inhibits growth of the organism. A higher MIC goes with a need for much substance.
